Assay type in all cases: functional
The test system of assay [1] is Hepatocyte. Nature of the assay: Hepatoprotective activity in mouse hepatocytes assessed inhibition of D-galactosamine/TNFalpha-induced cell death dosed administered before 30 mins of TNFalpha challenge measured after 18 hrs. In outline: (§1)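 Primary mouse hepatocytes, isolated by collagenase perfusion, were cultured in William's E medium with 10% calf serum, dexamethasone and insulin at 1.5×10^4 cells/well. TNF-α (100 ng/mL) was added 30 min later. Viability was read by MTT after 18 h. Values are mean ± SD, n = 4 (normal and control n = 8), with Student's t-test versus control.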

The subject of assay [2] is Hepatocyte. Briefly: Hepatoprotective activity in mouse hepatocytes assessed protection against D-galactosamine/TNFalpha-induced cell death at 50 uM administered before 30 mins of TNFalpha challenge measured after 18 hrs. Summed up:
as §1

Assay [3] has as its system Hepatocyte. Briefly: Hepatoprotective activity in mouse hepatocytes assessed inhibition of D-galactosamine/TNFalpha-induced cell death at 100 uM administered before 30 mins of TNFalpha challenge measured after 18 hrs. In outline: as §1
Assay [4] concerns Hepatocyte. Nature of the assay: Hepatoprotective activity against D-galactosamine/TNFalpha-induced cell death in mouse hepatocytes assessed cell survival rate at 50 uM administered before 30 mins of TNFalpha challenge measured after 18 hrs by MTT assay. In outline: as §1
On the technique in general: Tetrazolium assays rely on reduction of a dye to a coloured formazan, in cell work by metabolically active cells.

Assay [5] relates to Hepatocyte. Nature of the assay: Hepatoprotective activity against D-galactosamine/TNFalpha-induced cell death in mouse hepatocytes assessed cell survival rate at 25 uM administered before 30 mins of TNFalpha challenge measured after 18 hrs by MTT assay. In outline:
as §1

Assay [6] has as its system Hepatocyte. Nature of the assay: Hepatoprotective activity in mouse hepatocytes assessed protection against D-galactosamine/TNFalpha-induced cell death at 100 uM administered before 30 mins of TNFalpha challenge measured after 18 hrs. In outline:
as §1

The test system of assay [7] is Hepatocyte. Nature of the assay: Hepatoprotective activity in mouse hepatocytes assessed inhibition of D-galactosamine/TNFalpha-induced cell death at 50 uM administered before 30 mins of TNFalpha challenge measured after 18 hrs. Summed up:
as §1

Assay [8] deals with Hepatocyte. Briefly: Hepatoprotective activity against D-galactosamine/TNFalpha-induced cell death in mouse hepatocytes assessed cell survival rate at 100 uM administered before 30 mins of TNFalpha challenge measured after 18 hrs by MTT assay. In outline:
as §1

The test system of assay [9] is Hepatocyte. Nature of the assay: Hepatoprotective activity in mouse hepatocytes assessed inhibition of D-galactosamine/TNFalpha-induced cell death at 200 uM administered before 30 mins of TNFalpha challenge measured after 18 hrs. Summed up:
as §1

Assay [10] concerns Hepatocyte. Nature of the assay: Hepatoprotective activity in mouse hepatocytes assessed protection against D-galactosamine/TNFalpha-induced cell death at 200 uM administered before 30 mins of TNFalpha challenge measured after 18 hrs. Summed up:
as §1

In assay [11] the test system is Hepatocyte. Nature of the assay: Hepatoprotective activity against D-galactosamine/TNFalpha-induced cell death in mouse hepatocytes assessed cell survival rate at 200 uM administered before 30 mins of TNFalpha challenge measured after 18 hrs by MTT assay. In outline:
as §1

The test system of assay [12] is Hepatocyte. Briefly: Hepatoprotective activity in mouse hepatocytes assessed protection against D-galactosamine/TNFalpha-induced cell death at 25 uM administered before 30 mins of TNFalpha challenge measured after 18 hrs. Summed up: as §1
Assay [13] concerns Hepatocyte. Nature of the assay: Hepatoprotective activity in mouse hepatocytes assessed inhibition of D-galactosamine/TNFalpha-induced cell death at 12.5 uM administered before 30 mins of TNFalpha challenge measured after 18 hrs. In outline:
as §1

In assay [14] the test system is Hepatocyte. Nature of the assay: Hepatoprotective activity against D-galactosamine/TNFalpha-induced cell death in mouse hepatocytes assessed cell survival rate at 12.5 uM administered before 30 mins of TNFalpha challenge measured after 18 hrs by MTT assay. In outline: as §1
In assay [15] the test system is Hepatocyte. Nature of the assay: Hepatoprotective activity in mouse hepatocytes assessed protection against D-galactosamine/TNFalpha-induced cell death at 12.5 uM administered before 30 mins of TNFalpha challenge measured after 18 hrs. Summed up:
as §1

Assay [16] has as its system Hepatocyte. Briefly: Hepatoprotective activity in mouse hepatocytes assessed inhibition of D-galactosamine/TNFalpha-induced cell death at 25 uM administered before 30 mins of TNFalpha challenge measured after 18 hrs. Summed up:
as §1

As a reminder, the IC50 is the midpoint of a concentration-inhibition curve. With `CC(=O)OC[C@H]1O[C@@H](O[C@H]2C[C@]3(C)[C@H](C[C@@H](O)[C@@H]4[C@@H]([C@]5(C)CC[C@@H](C(C)(C)O)O5)CC[C@]43C)[C@@]3(C)CC[C@H](O)C(C)(C)[C@H]23)[C@H](O[C@@H]2O[C@H](C)[C@@H](O)[C@H](O)[C@@H]2O)[C@@H](O)[C@@H]1O` [VINA-GINSENOSIDE R1], half-maximal inhibition in the assay with Hepatocyte [1] (IC50) was put at 47 µM. Also, the Activity is listed as 29% in the assay on Hepatocyte [2] and 71.5% with Hepatocyte [6]. Moreover, the results for the “inhibition (INH)” value in the assay with Hepatocyte [3] and in the assay on Hepatocyte [7] were 89.8% and 51.7%, respectively. The Survival with Hepatocyte [4] was 45.6%; with Hepatocyte [5], 33.1%; in the assay with Hepatocyte [8], 57%.
On to `CC(C)(O)[C@@H]1CC[C@@](C)([C@H]2CC[C@]3(C)[C@@H]2[C@H](O)C[C@@H]2[C@@]4(C)CC[C@H](O)C(C)(C)[C@@H]4[C@@H](O)C[C@]23C)O1` [PROTOPANAXATRIOL OXIDE II], for which half-maximal inhibition with Hepatocyte [1] (IC50) required 74 µM. The values for the Activity in the assay on Hepatocyte [2], with Hepatocyte [10] and in the assay on Hepatocyte [6] were 17.9%, 92.2% and 22.2%, respectively. The “inhibition (INH)” value with Hepatocyte [3] came to 51.7%; with Hepatocyte [9], 209.9%; with Hepatocyte [7], 34.5%. Further, the values for the Survival in the assay on Hepatocyte [4], with Hepatocyte [11] and in the assay with Hepatocyte [8] were 40.2%, 92.6% and 45.3%, respectively.
As to `CC(C)(O)[C@@H]1CC[C@@](C)([C@H]2CC[C@]3(C)[C@@H]2[C@H](O)C[C@@H]2[C@@]4(C)CC[C@H](O)C(C)(C)[C@@H]4[C@@H](O[C@@H]4O[C@H](CO)[C@@H](O)[C@H](O)[C@H]4O[C@@H]4OC[C@@H](O)[C@H](O)[C@H]4O)C[C@]23C)O1` [MAJONOSIDE R2], in the assay on Hepatocyte [1], the IC50 came out at 82.4 µM. Also, the Activity in the assay with Hepatocyte [2] is reported as 16%; with Hepatocyte [10] it was 35.5%; with Hepatocyte [6], 19.3%. Besides, the “inhibition (INH)” value was 55.2% in the assay with Hepatocyte [3], 83.3% with Hepatocyte [9] and 37.5% with Hepatocyte [7]. The Survival in the assay with Hepatocyte [4] is 41.1%; in the assay with Hepatocyte [11], 54.8%; in the assay with Hepatocyte [8], 46.4%.
For the compound `CC(C)=CCC[C@](C)(O)[C@H]1CC[C@]2(C)[C@@H]1[C@H](O)C[C@@H]1[C@@]3(C)CC[C@H](O)C(C)(C)[C@@H]3[C@@H](O[C@@H]3O[C@H](CO)[C@@H](O)[C@H](O)[C@H]3O)C[C@]12C` [GINSENOSIDE RH1], in the assay on Hepatocyte [1], the IC50 is 105 µM. For the same compound, the Activity in the assay with Hepatocyte [2] amounted to 11.7%; with Hepatocyte [10], 34.3%; with Hepatocyte [6], 15.6%. The “inhibition (INH)” value is reported as 36.6% in the assay with Hepatocyte [3], 80.5% in the assay with Hepatocyte [9] and 27.4% with Hepatocyte [7]. Also, the Survival is recorded as 38.1% in the assay on Hepatocyte [4], 54% in the assay on Hepatocyte [11] and 40.8% with Hepatocyte [8].
Turning to `COc1cc(C2Oc3cc([C@H]4Oc5cc(O)cc(O)c5C(=O)[C@@H]4O)ccc3OC2CO)ccc1O` (stereo partly drawn) [SILIBININ], the Activity in the assay with Hepatocyte [12] came out at 42.8%; in the assay on Hepatocyte [2] it was 64.3%; in the assay with Hepatocyte [15] it was 17.3%. In the assay with Hepatocyte [1], the IC50 was 14 µM. Moreover, the figures for the “inhibition (INH)” value in the assay with Hepatocyte [13], with Hepatocyte [16] and with Hepatocyte [7] were 43.4%, 99.7% and 149.7%, respectively. For the same compound, the values for the Survival with Hepatocyte [14], in the assay with Hepatocyte [4] and in the assay with Hepatocyte [5] were 43.1%, 75% and 60%, respectively.
Take `CC(=O)OC[C@H]1O[C@@H](O[C@H]2C[C@]3(C)[C@H](C[C@@H](O)[C@@H]4[C@@H]([C@]5(C)CC[C@@H](C(C)(C)O)O5)CC[C@]43C)[C@@]3(C)CC[C@H](O)C(C)(C)[C@H]23)[C@H](O[C@@H]2OC[C@@H](O)[C@H](O)[C@H]2O)[C@@H](O)[C@@H]1O` [GINSENOSIDE R2]: in the assay with Hepatocyte [1], the IC50 is 63.2 µM. Further, the values for the Activity with Hepatocyte [2], with Hepatocyte [10] and with Hepatocyte [6] were 19%, 61.3% and 31.1%, respectively. Also, the “inhibition (INH)” value with Hepatocyte [3] came to 72.9%; with Hepatocyte [9], 143.8%; in the assay on Hepatocyte [7] it was 44.7%. In addition, the Survival was 43.2% in the assay with Hepatocyte [4], 72.9% in the assay on Hepatocyte [11] and 51.7% with Hepatocyte [8].
For the compound `CC(C)(O)[C@@H]1CC[C@@](C)([C@H]2CC[C@]3(C)[C@@H]2[C@H](O)C[C@@H]2[C@@]4(C)CC[C@H](O)C(C)(C)[C@@H]4[C@@H](O[C@@H]4O[C@H](CO)[C@@H](O)[C@H](O)[C@H]4O)C[C@]23C)O1`, the IC50 in the assay with Hepatocyte [1] came to 74.8 µM. For the same compound, the Activity turned out to be 13.6% with Hepatocyte [2], 39% in the assay with Hepatocyte [10] and 26.8% with Hepatocyte [6]. The “inhibition (INH)” value in the assay on Hepatocyte [3] was 62.8%; in the assay on Hepatocyte [9], 91.5%; with Hepatocyte [7], 31.8%. In addition, the Survival in the assay with Hepatocyte [4] was 39.4%; in the assay with Hepatocyte [11], 57.2%; with Hepatocyte [8], 48.7%.

The record behind these values is ChEMBL document CHEMBL1150813, “Triterpene saponins from Vietnamese ginseng (Panax vietnamensis) and their hepatocytoprotective activity” (J Nat Prod, 2001).
